Source: ChEMBL document CHEMBL1649560, “Beta-lactamase-mediated beta-lactam resistance in Campylobacter species: prevalence of Cj0299 (bla OXA-61) and evidence for a novel beta-Lactamase in C. jejuni” (2009)
Values after ≈ are worked out from the molar mass of the structure shown.

Assays:
Format in all cases: functional
[1] = system: Campylobacter jejuni; experiment: Antibacterial activity against Campylobacter jejuni by NCCLS agar doubling dilution method
How it was run: (§1)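 MICs by agar doubling dilution following the NCCLS (CLSI) Campylobacter Working Group procedure, applied to ampicillin- and amoxicillin-resistant isolates from UK chicken flocks (2000–2006). C. jejuni NCTC 11168 and C. coli NCTC 11366 served as control strains. Resistance was called at an ampicillin cutoff of 8 μg/ml. Other agents were judged against Enterobacteriaceae guidelines (BSAC, CLSI).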

[2] = system: Campylobacter coli; experiment: Antibacterial activity against Campylobacter coli by NCCLS agar doubling dilution method; how it was run: as §1
[3] = system: Campylobacter jejuni; experiment: Antibacterial activity against bla gene-positive and nitrocefin reaction-negative beta-lactamase harboring Campylobacter jejuni NCTC 11168 by NCCLS agar doubling dilution method
How it was run: (§2)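 MICs of β-lactams by agar doubling dilution following the NCCLS (CLSI) Campylobacter Working Group procedure, with C. jejuni NCTC 11168 and C. coli NCTC 11366 as controls. Isolates were from UK poultry flocks. β-Lactamase status was set by Cj0299 PCR (281-bp amplimer) and by a nitrocefin colour change of sonicated lysate within 5 min, or within 30 min on repeat.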

[4] = system: Campylobacter jejuni; experiment: Antibacterial activity against bla gene-negative and nitrocefin reaction-negative beta-lactamase harboring Campylobacter jejuni isolate P835 by NCCLS agar doubling dilution method; how it was run: as §2
[5] = system: Campylobacter jejuni; experiment: Antibacterial activity against bla gene-negative and nitrocefin reaction-negative beta-lactamase harboring Campylobacter jejuni isolate P850 by NCCLS agar doubling dilution method; how it was run: as §2
[6] = system: Campylobacter jejuni; experiment: Antibacterial activity against bla gene-negative and nitrocefin reaction-negative beta-lactamase harboring Campylobacter jejuni isolate P1962 by NCCLS agar doubling dilution method; how it was run: as §2
[7] = system: Campylobacter jejuni; experiment: Antibacterial activity against bla gene-positive and nitrocefin reaction-positive beta-lactamase harboring Campylobacter jejuni isolate P285 by NCCLS agar doubling dilution method
How it was run: (§3)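 MICs by agar doubling dilution per the NCCLS (now CLSI) Campylobacter Working Group method. Isolates came from UK chicken flocks (feces, ceca or farm environment), 2000–2006. C. jejuni NCTC 11168 and C. coli NCTC 11366 served as control strains. The ampicillin resistance cutoff was 8 μg/ml; BSAC/CLSI Enterobacteriaceae guidelines were used for other agents.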

[8] = system: Campylobacter jejuni; experiment: Antibacterial activity against bla gene-positive and nitrocefin reaction-positive beta-lactamase harboring Campylobacter jejuni isolate P286 by NCCLS agar doubling dilution method; how it was run: as §3
[9] = system: Campylobacter jejuni; experiment: Antibacterial activity against bla gene-positive and nitrocefin reaction-positive beta-lactamase harboring Campylobacter jejuni isolate P305 by NCCLS agar doubling dilution method; how it was run: as §3
[10] = system: Campylobacter jejuni; experiment: Antibacterial activity against bla gene-positive and nitrocefin reaction-positive beta-lactamase harboring Campylobacter jejuni isolate P316 by NCCLS agar doubling dilution method; how it was run: as §3
[11] = system: Campylobacter jejuni; experiment: Antibacterial activity against bla gene-positive and nitrocefin reaction-positive beta-lactamase harboring Campylobacter jejuni isolate P338 by NCCLS agar doubling dilution method; how it was run: as §3
[12] = system: Campylobacter jejuni; experiment: Antibacterial activity against bla gene-positive and nitrocefin reaction-positive beta-lactamase harboring Campylobacter jejuni isolate P790 by NCCLS agar doubling dilution method; how it was run: as §3
[13] = system: Campylobacter jejuni; experiment: Antibacterial activity against bla gene-positive and nitrocefin reaction-positive beta-lactamase harboring Campylobacter jejuni isolate P1618 by NCCLS agar doubling dilution method; how it was run: as §2
[14] = system: Campylobacter jejuni; experiment: Antibacterial activity against bla gene-positive and nitrocefin reaction-positive beta-lactamase harboring Campylobacter jejuni isolate P1650 by NCCLS agar doubling dilution method; how it was run: as §2
[15] = system: Campylobacter jejuni; experiment: Antibacterial activity against bla gene-positive and nitrocefin reaction-positive beta-lactamase harboring Campylobacter jejuni isolate P1730 by NCCLS agar doubling dilution method; how it was run: as §3
[16] = system: Campylobacter jejuni; experiment: Antibacterial activity against bla gene-positive and nitrocefin reaction-negative beta-lactamase harboring Campylobacter jejuni isolate P1698 by NCCLS agar doubling dilution method; how it was run: as §2
[17] = system: Campylobacter jejuni; experiment: Antibacterial activity against bla gene-positive and nitrocefin reaction-negative beta-lactamase harboring Campylobacter jejuni isolate P1699 by NCCLS agar doubling dilution method; how it was run: as §2
[18] = system: Campylobacter jejuni; experiment: Antibacterial activity against bla gene-negative and nitrocefin reaction-positive beta-lactamase harboring Campylobacter jejuni isolate P843 by NCCLS agar doubling dilution method; how it was run: as §2
[19] = system: Campylobacter jejuni; experiment: Antibacterial activity against bla gene-negative and nitrocefin reaction-positive beta-lactamase harboring Campylobacter jejuni isolate P854 by NCCLS agar doubling dilution method; how it was run: as §2
[20] = system: Campylobacter coli; experiment: Antibacterial activity against bla gene-positive and nitrocefin reaction-positive beta-lactamase harboring Campylobacter coli isolate P321 by NCCLS agar doubling dilution method; how it was run: as §2
[21] = system: Campylobacter coli; experiment: Antibacterial activity against bla-positive and beta-lactamase-weakly positive Campylobacter coli isolate P1627 by NCCLS agar doubling dilution method; how it was run: as §3
[22] = system: Campylobacter coli; experiment: Antibacterial activity against bla gene-positive and nitrocefin reaction-positive beta-lactamase harboring Campylobacter coli isolate P1826 by NCCLS agar doubling dilution method; how it was run: as §2
[23] = system: Campylobacter jejuni; experiment: Antibacterial activity against Campylobacter jejuni isolate P270 harboring blaOXA-61::cat gene by NCCLS agar doubling dilution method
[24] = system: Campylobacter jejuni; experiment: Antibacterial activity against Campylobacter jejuni isolate P338 harboring blaOXA-61::cat gene by NCCLS agar doubling dilution method
How it was run: (§4)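 Agar doubling dilution MICs (NCCLS/CLSI Campylobacter Working Group method) against Cj0299-inactivated mutants. Mutants were made by transforming the C. jejuni isolate with pCI and selecting on Mueller-Hinton agar with 10 μg/ml chloramphenicol for 3–5 days. Chromosomal insertion was confirmed by PCR with Cj0299 and cat primers.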

[25] = system: Campylobacter jejuni; experiment: Antibacterial activity against bla gene-positive and nitrocefin reaction-positive beta-lactamase harboring Campylobacter jejuni isolate P1093 by NCCLS agar doubling dilution method; how it was run: as §2
[26] = system: Campylobacter jejuni; experiment: Antibacterial activity against Campylobacter jejuni isolate P1093 harboring blaOXA-61::cat gene by NCCLS agar doubling dilution method; how it was run: as §4

Row | SMILES | MIC50 [1] [µg/mL] | MIC90 [1] [µg/mL] | MIC50 [2] [µg/mL] | MIC90 [2] [µg/mL] | MIC [3] [µg/mL] | MIC [4] [µg/mL] | MIC [5] [µg/mL] | MIC [6] [µg/mL] | MIC [7] [µg/mL] | MIC [8] [µg/mL] | MIC [9] [µg/mL] | MIC [10] [µg/mL] | MIC [11] [µg/mL] | MIC [12] [µg/mL] | MIC [13] [µg/mL] | MIC [14] [µg/mL] | MIC [15] [µg/mL] | MIC [16] [µg/mL] | MIC [17] [µg/mL] | MIC [18] [µg/mL] | further results
1 | C[C@H]1[C@H](NC(=O)/C(=N\OC(C)(C)C(=O)O)c2csc(N)n2)C(=O)N1S(=O)(=O)O [AZTREONAM] | 64 (≈ 147 µM) | > 128 | 64 (≈ 147 µM) | > 128 | 64 (≈ 147 µM) | 128 (≈ 294 µM) | > 32 | 4 (≈ 9.19 µM) | > 128 | > 128 | > 128 | > 128 | 128 (≈ 294 µM) | > 128 | 64 (≈ 147 µM) | 128 (≈ 294 µM) | 32 (≈ 73.5 µM) | 128 (≈ 294 µM) | < 1 | > 128 | MIC [19]: 4 µg/mL (≈ 9.19 µM); MIC [20]: > 128 µg/mL; MIC [21]: > 128 µg/mL; MIC [22]: 32 µg/mL (≈ 73.5 µM)
2 | Cn1nnnc1SCC1=C(C(=O)O)N2C(=O)[C@@H](NC(=O)[C@H](O)c3ccccc3)[C@H]2SC1 [CEFAMANDOLE] | > 256 | > 256 | > 256 | > 256 | – | – | – | – | – | – | – | – | – | – | – | – | – | – | – | – | –
3 | CC1(C)S[C@@H]2[C@H](NC(=O)C(C(=O)O)c3ccccc3)C(=O)N2[C@H]1C(=O)O (stereo not given in full) [CARBENICILLIN] | 128 (≈ 338 µM) | 256 (≈ 677 µM) | 128 (≈ 338 µM) | 256 (≈ 677 µM) | 16 (≈ 42.3 µM) | 8 (≈ 21.1 µM) | 256 (≈ 677 µM) | < 16 | 256 (≈ 677 µM) | 256 (≈ 677 µM) | > 256 | 128 (≈ 338 µM) | 128 (≈ 338 µM) | 256 (≈ 677 µM) | 128 (≈ 338 µM) | 64 (≈ 169 µM) | 128 (≈ 338 µM) | 32 (≈ 84.6 µM) | 64 (≈ 169 µM) | < 16 | MIC [23]: 4 µg/mL (≈ 10.6 µM); MIC [24]: 8 µg/mL (≈ 21.1 µM); MIC [25]: 256 µg/mL (≈ 677 µM); MIC [26]: 16 µg/mL (≈ 42.3 µM); MIC [19]: > 256 µg/mL; MIC [20]: 256 µg/mL (≈ 677 µM); MIC [21]: 32 µg/mL (≈ 84.6 µM); MIC [22]: 128 µg/mL (≈ 338 µM)
4 | CC1(C)S[C@@H]2[C@H](NC(=O)[C@H](C(=O)O)c3ccsc3)C(=O)N2[C@H]1C(=O)O [TICARCILLIN] | 64 (≈ 166 µM) | 128 (≈ 333 µM) | 64 (≈ 166 µM) | 128 (≈ 333 µM) | 2 (≈ 5.2 µM) | 4 (≈ 10.4 µM) | 128 (≈ 333 µM) | < 4 | 64 (≈ 166 µM) | 64 (≈ 166 µM) | 128 (≈ 333 µM) | 64 (≈ 166 µM) | 64 (≈ 166 µM) | 128 (≈ 333 µM) | 64 (≈ 166 µM) | 64 (≈ 166 µM) | 32 (≈ 83.2 µM) | 64 (≈ 166 µM) | 128 (≈ 333 µM) | 128 (≈ 333 µM) | MIC [23]: 2 µg/mL (≈ 5.2 µM); MIC [24]: 4 µg/mL (≈ 10.4 µM); MIC [25]: 32 µg/mL (≈ 83.2 µM); MIC [26]: 8 µg/mL (≈ 20.8 µM); MIC [19]: 128 µg/mL (≈ 333 µM); MIC [20]: 64 µg/mL (≈ 166 µM); MIC [21]: 64 µg/mL (≈ 166 µM)
5 | C[C@@H](O)[C@H]1C(=O)N2C(C(=O)O)=C(SCCNC=N)C[C@H]12 [IMIPENEM ANHYDROUS] | 0.03 (≈ 0.1 µM) | 0.06 (≈ 0.2 µM) | 0.06 (≈ 0.2 µM) | 0.12 (≈ 0.401 µM) | 0.03 (≈ 0.1 µM) | 0.06 (≈ 0.2 µM) | 0.06 (≈ 0.2 µM) | 0.015 (≈ 0.0501 µM) | 0.015 (≈ 0.0501 µM) | 0.25 (≈ 0.835 µM) | 0.06 (≈ 0.2 µM) | 0.06 (≈ 0.2 µM) | 0.06 (≈ 0.2 µM) | 0.12 (≈ 0.401 µM) | 0.015 (≈ 0.0501 µM) | 0.06 (≈ 0.2 µM) | 0.015 (≈ 0.0501 µM) | 0.06 (≈ 0.2 µM) | 0.03 (≈ 0.1 µM) | 0.06 (≈ 0.2 µM) | MIC [23]: 0.03 µg/mL (≈ 0.1 µM); MIC [24]: 0.03 µg/mL (≈ 0.1 µM); MIC [25]: 0.12 µg/mL (≈ 0.401 µM); MIC [26]: 0.12 µg/mL (≈ 0.401 µM); MIC [19]: 0.06 µg/mL (≈ 0.2 µM); MIC [20]: 0.12 µg/mL (≈ 0.401 µM); MIC [21]: 0.12 µg/mL (≈ 0.401 µM); MIC [22]: 0.03 µg/mL (≈ 0.1 µM)
6 | CC(=O)OCC1=C(C(=O)O)N2C(=O)[C@@H](NC(=O)Cc3cccs3)[C@H]2SC1 [CEPHALOTHIN] | > 256 | > 256 | 256 (≈ 646 µM) | > 256 | – | – | – | – | – | – | – | – | – | – | – | – | – | – | – | – | –
7 | CC1(C)S[C@@H]2[C@H](NC(=O)[C@H](N)c3ccc(O)cc3)C(=O)N2[C@H]1C(=O)O [AMOXICILLIN] | 64 (≈ 175 µM) | 128 (≈ 350 µM) | 128 (≈ 350 µM) | > 128 | 4 (≈ 10.9 µM) | 0.25 (≈ 0.684 µM) | 1 (≈ 2.74 µM) | 2 (≈ 5.47 µM) | 64 (≈ 175 µM) | 64 (≈ 175 µM) | 64 (≈ 175 µM) | 32 (≈ 87.6 µM) | 64 (≈ 175 µM) | 64 (≈ 175 µM) | 64 (≈ 175 µM) | 64 (≈ 175 µM) | 64 (≈ 175 µM) | 128 (≈ 350 µM) | 64 (≈ 175 µM) | 64 (≈ 175 µM) | MIC [25]: 64 µg/mL (≈ 175 µM); MIC [19]: 128 µg/mL (≈ 350 µM); MIC [20]: 64 µg/mL (≈ 175 µM); MIC [21]: 8 µg/mL (≈ 21.9 µM); MIC [22]: 128 µg/mL (≈ 350 µM)
